Reference: ChEMBL document CHEMBL1153346, “Structure-activity study of pentamidine analogues as antiprotozoal agents” (J Med Chem, 2009)

Columns and labels:
[1] = Selectivity index, ratio of IC50 for rat L6 cells to IC50 for chloroquine-resistant Plasmodium falciparum K1; type: toxicity, cell-based; settings: read-out: Ratio IC50
How it was run: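 Ratio of L6 IC50 to K1 IC50. L6 cells: Alamar blue assay after 70 h, 37 °C. K1: [3H]-hypoxanthine incorporation in infected red cells over 48 + 24 h at 37 °C under low O2. IC50s from sigmoidal curves, two independent runs in duplicate.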

Plasmodium falciparum = assay: Antiprotozoal activity after 48 hrs against chloroquine-resistant Plasmodium falciparum K1 infected erythrocytes by [3H]hypoxanthine uptake; type: functional, organism-based
How it was run: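 Erythrocytic stages in infected human red cells (hematocrit 1.25%, parasitemia 0.3%) in supplemented RPMI 1640 with Albumax II. Serial dilutions incubated at 37 °C in 93% N2/4% CO2/3% O2. [3H]-hypoxanthine (0.5 µCi/well) added at 48 h, then 24 h more. Incorporation counted by scintillation. IC50 from sigmoidal curves; two independent runs in duplicate.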

[2] = Selectivity index, ratio of IC50 for rat L6 cells to IC50 for Trypanosoma brucei rhodesiense STIB900 trypomastigotes; type: toxicity, cell-based; settings: read-out: Ratio IC50
How it was run: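 Ratio of L6 IC50 to STIB900 IC50. L6 cells: 4000/well in RPMI 1640 with 10% FBS, 70 h at 37 °C. Bloodstream forms: 2000/well in supplemented MEM with 15% horse serum, 70 h at 37 °C. Both read by Alamar blue fluorescence; IC50s from sigmoidal curves, two independent runs in duplicate.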

L6 = assay: Cytotoxicity against rat L6 cells after 70 hrs by alamar blue assay; type: cell-based; settings: L6, 70 h
How it was run: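 L6 rat myoblasts, 4000 per well, in RPMI 1640 with 2 mM L-glutamine, HEPES, NaHCO₃ and 10% FBS. Exposed to serial dilutions (DMSO ≤1%) for 70 h at 37 °C in humidified 5% CO₂. Resazurin then added for 2-3 h; fluorescence read at ex 536/em 588 nm. IC50 from sigmoidal curves; two independent runs in duplicate.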

Leishmania donovani = assay: Antiprotozoal activity against Leishmania donovani MHOM/SD/62/1S-CL2D axenic amastigotes after 72 hrs; type: functional, organism-based
How it was run: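 L. donovani axenic amastigotes, adapted from promastigotes and grown in amastigote medium at 37 °C. 6 × 10⁴ parasites per well with 2-fold compound dilutions (DMSO ≤1%), incubated 72 h at 37 °C in humidified 5% CO₂. Growth read by tetrazolium (CellTiter) absorbance at 490 nm. IC50 from a four-parameter dose-response fit. Average of duplicate determinations.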

[3] = test system: Trypanosoma brucei rhodesiense; assay: Antiprotozoal activity against Trypanosoma brucei rhodesiense STIB900 trypomastigotes after 70 hrs by alamar blue assay; type: functional, organism-based
How it was run: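 Bloodstream forms, 2000 per well, in MEM with Earle's salts plus 0.2 mM 2-mercaptoethanol, 1 mM pyruvate, 0.5 mM hypoxanthine and 15% heat-inactivated horse serum. Exposed to serial dilutions (DMSO ≤1%) for 70 h at 37 °C in 5% CO₂. Resazurin then added for a further 2-6 h. IC50 from sigmoidal curves; two independent runs in duplicate.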

[4] = Selectivity index, ratio of IC50 for rat L6 cells to IC50 for Leishmania donovani MHOM/SD/62/1S-CL2D axenic amastigotes; type: toxicity, cell-based; settings: read-out: Ratio IC50
How it was run: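 Amastigotes: 6 × 10⁴ parasites/well with 2-fold dilutions, 72 h at 37 °C in 5% CO2. Growth read by tetrazolium CellTiter absorbance at 490 nm; IC50 from a four-parameter dose-response fit.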

Compound | selectivity ratio [1] | IC50 (Plasmodium falciparum) | selectivity ratio [2] | IC50 (L6) | IC50 (Leishmania donovani) | IC50 [3] | selectivity ratio [4]
N=C(N)c1ccc(OCCCCCOc2ccc(C(=N)N)c(O)c2)cc1O | > 151 | 1.29 µM | > 24 | > 195 µM | > 100 µM | 7.96 µM | 
Nc1cc(C2=NCCN2)ccc1OCCCOc1ccc(C2=NCCN2)cc1N | > 2390 | 0.07 µM | > 205 | > 167 µM |  | 0.813 µM | 
CNC(=N)c1ccc(OCCCOc2ccc(C(=N)NC)cc2OC)c(OC)c1 | 276 | 0.641 µM | 3100 | 177 µM | 25.3 µM | 0.057 µM | 7
c1cc(OCCCCCOc2cccc(C3=NCCN3)c2)cc(C2=NCCN2)c1 | 4170 | 0.024 µM | 67 | 100 µM | 22.4 µM | 1.49 µM | 4
CCOC(=O)c1cc(C2=NCCN2)ccc1OCCCCCOc1ccc(C2=NCCN2)cc1C(=O)OCC | > 5110 | 0.027 µM |  | > 138 µM | 13.6 µM | > 15.3 µM | > 10
c1cc(OCCCOc2cccc(C3=NCCN3)c2)cc(C2=NCCN2)c1 | 8 | 5.39 µM | 10 | 43.5 µM | 30.8 µM | 4.3 µM | 1
N=C(N)c1ccc(S(=O)(=O)CCCCCS(=O)(=O)c2ccc(C(=N)N)cc2)cc1 | > 1780 | 0.098 µM | > 6 | > 174 µM | > 100 µM | 28.1 µM | 2
c1cc(OCCCCOc2cccc(C3=NCCN3)c2)cc(C2=NCCN2)c1 | > 1730 | 0.107 µM | > 95 | > 185 µM | 39.5 µM | 1.94 µM | > 5
N=C(N)c1ccc(OCCCOc2ccc(C(=N)N)cc2[N+](=O)[O-])c([N+](=O)[O-])c1 | 651 | 0.035 µM | 121 | 22.8 µM | 30.9 µM | 0.188 µM | 0.7
Fc1cc(OCCCCCOc2ccc(C3=NCCN3)c(F)c2)ccc1C1=NCCN1 | 43 | 0.544 µM | 5 | 23.2 µM | 52.6 µM | 4.46 µM | 0.4
N=C(N)c1ccc(OCCCCOc2ccc(C(=N)N)cc2[N+](=O)[O-])c([N+](=O)[O-])c1 | 2380 | 0.018 µM | 236 | 42.8 µM | 15.1 µM | 0.181 µM | 3
Oc1cc(OCCCCCOc2ccc(C3=NCCN3)c(O)c2)ccc1C1=NCCN1 | > 1720 | 0.098 µM | > 46 | > 169 µM | > 100 µM | 3.7 µM | 2
CC(C)NC(=N)c1ccc(OCCCCCOc2ccc(C(=N)NC(C)C)c(F)c2)cc1F | 18700 | 0.007 µM | 506 | 131 µM | 15 µM | 0.259 µM | 9
CC(C)NC(=N)c1cccc(OCCCCOc2cccc(C(=N)NC(C)C)c2)c1 | > 13200 | 0.013 µM | > 276 | > 171 µM | 19.3 µM | 0.619 µM | > 9
N=C(N)c1ccc(OCCCCCOc2ccc(/C(N)=N\O)cc2)cc1 | 50 | 0.234 µM | 40 | 11.6 µM | 55.6 µM | 0.289 µM | < 1
O=C(O)c1cc(C2=NCCN2)ccc1OCCCCCOc1ccc(C2=NCCN2)cc1C(=O)O |  | > 1.68 µM |  | > 151 µM | > 200 µM | > 16.8 µM | 
N=C(N)c1ccc(OCCCCCOc2ccc(C(=N)N)cc2[N+](=O)[O-])c([N+](=O)[O-])c1 | 1550 | 0.024 µM | 381 | 37.3 µM | 11.4 µM | 0.098 µM | 3

Compound | selectivity ratio [1] | IC50 (Plasmodium falciparum) | selectivity ratio [2] | IC50 (L6) | IC50 (Leishmania donovani) | IC50 [3] | selectivity ratio [4]
CCOC(=O)c1cc(C(=N)N)ccc1OCCCCCOc1ccc(C(=N)N)cc1C(N)=O | > 11800 | 0.014 µM | > 15000 | > 165 µM | 52.1 µM | 0.011 µM | > 3
c1cc(OCCCCCCOc2cccc(C3=NCCN3)c2)cc(C2=NCCN2)c1 | 4950 | 0.02 µM | 113 | 99 µM | 21.9 µM | 0.875 µM | 5
C[C@@H]1CC[C@H]2[C@@H](C)C(=O)O[C@@H]3O[C@@]4(C)CC[C@@H]1[C@]32OO4 [ARTEMISININ] | 75000 |  |  |  |  |  | 
c1cc(-c2nnn[nH]2)ccc1OCCCCCOc1ccc(-c2nnn[nH]2)cc1 | > 28 | 8.31 µM |  | > 229 µM | > 100 µM | > 229 µM | 2
N=C(N)c1ccc(OCCCCCOc2ccc(C(=N)N)cc2C(=O)O)c(C(=O)O)c1 | 2 | 71.8 µM |  | > 165 µM |  | > 18.3 µM | 
N=C(N)c1ccc(OCCCCCOc2ccc(N)cc2)cc1 | 54 | 2.24 µM | 91 | 120 µM | > 100 µM | 1.31 µM | 1
CN1CCN=C1c1ccc(OCCCCCOc2ccc(C3=NCCN3C)cc2)cc1 | > 107 | 1.65 µM |  | > 176 µM | > 100 µM | > 19.6 µM | 2
N=C(N)c1ccc(OCCCOc2ccc(C(=O)O)cc2)cc1 | < 60 | > 2.8 µM | < 0.6 | 167 µM | > 100 µM | > 257 µM | < 2
CC(C)NC(=N)c1cccc(OCCCCCOc2cccc(C(=N)NC(C)C)c2)c1 | > 43800 | 0.004 µM | > 421 | > 175 µM | 15.4 µM | 0.416 µM | > 11
CCOC(=O)c1cc(C(=N)N)ccc1OCCCCCOc1ccc(C(=N)N)cc1C(=O)OCC | > 7240 | 0.021 µM | > 13 | > 152 µM | > 50 µM | 12.1 µM | 
CC(=N)Nc1ccc(OCCCCCOc2ccc(NC(C)=N)cc2)cc1 | > 4210 | 0.048 µM | > 66 | > 202 µM | > 100 µM | 3.04 µM | 
N/N=C(\N)c1ccc(OCCCCCOc2ccc(/C(N)=N/N)cc2)cc1 | 99 | 1.41 µM | 14 | 139 µM | 126 µM | 9.67 µM | 1
CC(C)NC(=N)c1cccc(OCCCOc2cccc(C(=N)NC(C)C)c2)c1 | > 10200 | 0.018 µM | > 337 | > 183 µM | 16.2 µM | 0.543 µM | > 11
CC(C)NC(=N)c1ccc(OCCCCCOc2ccc(C(=N)NC(C)C)c(O)c2)cc1O | > 269 | 0.581 µM | > 11 | > 156 µM | > 100 µM | 14.7 µM | 2
CC(C)NC(=N)c1cccc(OCCCCCCOc2cccc(C(=N)NC(C)C)c2)c1 | 17800 | 0.006 µM | 415 | 107 µM | 11.6 µM | 0.258 µM | 9
CC(C)NC(=N)c1ccc(OCCCCCOc2ccc(C(=N)NC(C)C)cc2C(=O)O)c(C(=O)O)c1 |  | > 1.6 µM |  | > 144 µM | > 200 µM | > 16 µM | 
